Consider six compounds from ChEMBL document CHEMBL3244090, “Combined high oxytocic with negligible antidiuretic and pressor activities in multisubstituted oxytocins” (J Med Chem, 1977).

*1 amine or outer side, *2 acyl side, *3 side chain or, on linkers, in order; H or OH if unused. Where a SMILES comes first, the peptide text is derived from it. Bridges are numbered along the chain shown (N, C = ends). X1 = O=C([C@H](O)CS[*:2])[*:1]

Data set [1] can be described thus: Oxytocic potency in rat uterus. Type of data set: functional. The procedure, abridged: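 Isolated uterine horns from rats in natural estrus. The standard was given repeatedly until reproducible values were obtained. After the preparation was exposed to an analogue, several further doses of standard were needed before the standard's potency became consistent between analogue injections.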

Data set [2] relates to Gallus gallus. Briefly: Vasodepressor activity in conscious chicken. In kind it is ADME, organism-based. The following applies: in vivo. The procedure, abridged:
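Vasodepressor assay run in conscious chickens.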

Data set [3] deals with Rattus norvegicus. Briefly: Antidiuretic activity in iv dosed rat. The following applies: in vivo. Type of data set: ADME, organism-based, Urine. A digest of the protocol: (§1)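 Pressor and antidiuretic assays run in anesthetized male rats.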
Data set [4] in a line: Ratio of oxytocic potency to antidiuretic activity in rat. Also on record: species or system Urine.
Data set [5] is filed under the species Rattus norvegicus. Briefly: Vasopressor activity in rat. Type of data set: ADME, organism-based. Particulars: in vivo. The procedure, abridged:
as §1

In the case of `CC[C@H](C)[C@@H]1NC(=O)[C@H](Cc2ccc(O)cc2)NC(=O)[C@@H](N)CSSC[C@@H](C(=O)N2CCC[C@H]2C(=O)N[C@@H](CC(C)C)C(=O)NCC(N)=O)NC(=O)[C@H](CC(N)=O)NC(=O)[C@H](CCC(N)=O)NC1=O` [OXYTOCIN], the Activity in data set [1] is listed as 546 U/mg; in data set [2], 507 U/mg; in data set [3], 2.7 U/mg; in data set [5] it was 3.1 U/mg. In addition, the Ratio in data set [4] was determined as 200.
With `CC[C@H](C)[C@@H]1NC(=O)[C@H](Cc2ccc(O)cc2)NC(=O)[C@H](O)CSSC[C@@H](C(=O)NCC(=O)N[C@@H](CC(C)C)C(=O)NCC(N)=O)NC(=O)[C@H](CC(N)=O)NC(=O)[C@H]([C@@H](C)O)NC1=O` (YITNCGLG-NH2; linker N-5 via X1), the Activity came to 337 U/mg in data set [1], 50 U/mg in data set [2] and 0.048 U/mg in data set [3]. The Ratio in data set [4] stood at 7000.
Consider `CC[C@H](C)[C@@H]1NC(=O)[C@H](Cc2ccc(O)cc2)NC(=O)[C@H](O)CSSC[C@@H](C(=O)N2CCC[C@H]2C(=O)N[C@@H](CC(C)C)C(=O)NCC(N)=O)NC(=O)[C@H](CC(N)=O)NC(=O)[C@H](CCC(N)=O)NC1=O` (YIQNCPLG-NH2; linker N-5 via X1), for which the Activity in data set [1] is listed as 1275 U/mg; in data set [2] it was 1778 U/mg; in data set [3], 16.6 U/mg; in data set [5] it was 14.7 U/mg. For the same compound, in data set [4], the Ratio is 40.
The like results for `CC[C@H](C)[C@@H]1NC(=O)[C@H](Cc2ccc(O)cc2)NC(=O)[C@@H](N)CSSC[C@@H](C(=O)N2CCC[C@H]2C(=O)N[C@@H](CC(C)C)C(=O)NCC(N)=O)NC(=O)[C@H](CC(N)=O)NC(=O)[C@H]([C@@H](C)O)NC1=O` (H-CYITNCPLG-NH2; disulfide 1-6) were, in that order, 923 U/mg, 1480 U/mg, 1.8 U/mg, 0.43 U/mg and 500.
In the case of `CC[C@H](C)[C@@H]1NC(=O)[C@H](Cc2ccc(O)cc2)NC(=O)[C@@H](N)CSSC[C@@H](C(=O)NCC(=O)N[C@@H](CC(C)C)C(=O)NCC(N)=O)NC(=O)[C@H](CC(N)=O)NC(=O)[C@H]([C@@H](C)O)NC1=O` (H-CYITNCGLG-NH2; disulfide 1-6), the values for the Activity in data set [1], in data set [2] and in data set [3] were 175 U/mg, 8.6 U/mg and 0.001 U/mg, respectively. In addition, the Ratio in data set [4] is on record as 135000.
On to `CC[C@H](C)[C@@H]1NC(=O)[C@H](Cc2ccc(O)cc2)NC(=O)[C@@H](N)CSSC[C@@H](C(=O)NCC(=O)N[C@@H](CC(C)C)C(=O)NCC(N)=O)NC(=O)[C@H](CC(N)=O)NC(=O)[C@H](CCC(N)=O)NC1=O` (H-CYIQNCGLG-NH2; disulfide 1-6), for which the Activity was found to be 65 U/mg in data set [1], 224 U/mg in data set [2], 0.01 U/mg in data set [3] and 0.3 U/mg in data set [5]. The Ratio in data set [4] is reported as 6500.
